Screening results deposited in PubChem by several laboratories.
Most compounds without a hit are left out; they make up all but 2.1% or so of the library.
HKDC1 inh: blocks human hexokinase HKDC1 activity. recombinant HKDC1, G6PDH/diaphorase resazurin coupled fluorescence. inhibition, % at 20 µM. 340,000 compounds, 0.16% hits. AID 493160;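 active means inhibition above about 35% when tested at 20 µM, limit read from the data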;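 further: plate controls were DMSO wells with enzyme for no effect and DMSO wells lacking enzyme for full effect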
Target sequence (Q2TB90 whole entry, looked up): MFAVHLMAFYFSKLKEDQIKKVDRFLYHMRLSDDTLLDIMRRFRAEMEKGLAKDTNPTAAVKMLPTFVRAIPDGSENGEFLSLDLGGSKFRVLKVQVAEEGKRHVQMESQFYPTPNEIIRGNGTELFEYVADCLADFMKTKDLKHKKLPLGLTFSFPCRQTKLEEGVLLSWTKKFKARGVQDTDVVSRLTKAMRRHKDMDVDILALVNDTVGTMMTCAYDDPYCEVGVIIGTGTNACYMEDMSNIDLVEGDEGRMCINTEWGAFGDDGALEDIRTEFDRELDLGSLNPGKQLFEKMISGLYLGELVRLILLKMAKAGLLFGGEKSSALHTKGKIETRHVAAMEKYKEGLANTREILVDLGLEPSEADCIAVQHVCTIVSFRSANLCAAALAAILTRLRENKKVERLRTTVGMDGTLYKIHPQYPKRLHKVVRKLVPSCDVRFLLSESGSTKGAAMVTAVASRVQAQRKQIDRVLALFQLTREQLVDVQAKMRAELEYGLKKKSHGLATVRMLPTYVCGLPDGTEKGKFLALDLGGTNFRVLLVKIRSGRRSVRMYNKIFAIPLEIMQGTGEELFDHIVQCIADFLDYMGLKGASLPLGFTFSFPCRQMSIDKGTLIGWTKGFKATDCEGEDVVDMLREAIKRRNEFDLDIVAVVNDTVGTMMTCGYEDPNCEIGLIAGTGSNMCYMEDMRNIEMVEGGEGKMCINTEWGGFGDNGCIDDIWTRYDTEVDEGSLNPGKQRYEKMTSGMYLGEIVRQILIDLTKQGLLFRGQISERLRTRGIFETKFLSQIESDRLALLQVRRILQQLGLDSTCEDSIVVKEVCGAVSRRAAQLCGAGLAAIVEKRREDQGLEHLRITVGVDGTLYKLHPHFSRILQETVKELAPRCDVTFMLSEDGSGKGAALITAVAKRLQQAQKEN
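Material: recombinant HKDC1 hexokinase; Amount: HKDC1 at 5 µg/mL; Medium: Tris pH 8.0 buffer with MgCl2, Tween-20, BSA, BME; Schedule: 90 min reaction incubation at room temperature, dark; Technique: coupled resazurin fluorescence, excitation 525 nm, emission 613 nm.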
B2AR ag: activates human beta-2 adrenergic receptor causing internalization; P07550; response, % (no concentration beside the values); 340,000 compounds, 0.43% hits; Am2.2-beta2AR cells, FAP receptor internalization, flow cytometry;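 active means response above a set limit, near 3 SD of response in nonfluorescent compounds, cut at about 42% in these data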
H9c2 protect: protects H9c2 cardiomyocytes from peroxide injury; H2O2 injury protection, ATPLite, 2 h; protection from H2O2 cell death, % at 20 µM; 360,000 compounds, 0.63% hits; AID 588492;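 active means compounds giving at least 50% protection of heart cells from peroxide-induced death in the single-dose screen, raw or plate-pattern-corrected value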;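 further: 0% = DMSO wells with peroxide and 100% = DMSO wells without peroxide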
UCH37 inh: inhibitors of human deubiquitinating enzyme UCH37; inhibition, % (test concentration not listed); Q9Y5K5; 330,000 compounds, 0.33% hits; AID 588478; purified proteasome/UCH37, Ub-AMC cleavage fluorescence;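 active means mean inhibition over replicate wells above about 20%, limit read from the data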;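 further: 0% = compound-free wells with enzyme and 100% = wells lacking proteasome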
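Material: human UCH37 enzyme supplied as purified proteasome complex. Measure: % inhibition of Ub-AMC cleavage fluorescence. Medium: pH 7.4 Tris-HCl (50 mM) with ovalbumin, ATP-MgCl2, DTT. Times: 30 min preincubation with enzyme, 25 min cleavage at room temperature. Detection: AMC fluorescence intensity at 355/460 nm.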
aDG glyco act: alpha-DG glycosylation activation. Pro5-aDG cells, alpha-DG glycosylation AlphaScreen (IIH6); 0% Pro5, 100% B10-LARGE cell signal. activation, % at 10 µM. 360,000 compounds, 0.22% hits. AID 624168;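 active means activation of at least 8% versus controls, or a plate z-score of at least 8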;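 further: Pro5 are CHO cells carrying HIG-tagged alpha-DG that lacks glycosylation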
PfGluPho inh: PfG6PD (Plasmodium falciparum) enzyme inhibition; 350,000 compounds, 0.78% hits; PfGluPho enzyme, NADPH resazurin-diaphorase fluorescence; AID 504690; inhibition, % at 20 µM;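 active means inhibition reaching at least a set limit at 20 µM in the primary screen, cut at about 59% in these data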;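 further: 0% = DMSO wells with substrate and 100% = DMSO wells lacking glucose-6-phosphate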
PfG6PD confirm: confirmation of Plasmodium falciparum G6PD inhibitors; AID 504753; 2,400 compounds, 34% hits; shares compounds with PfGluPho inh; inhibition, % at 20 µM; recombinant PfGluPho, NADPH-diaphorase-resazurin fluorescence;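 active means inhibition of at least 50% at 20 µM in any single replicate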;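 further: 0% = DMSO with substrate and 100% = DMSO lacking glucose-6-phosphate substrate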
Diaph ctr 10uM: inhibits diaphorase or oxidizes, flagging false PfG6PD hits. shares compounds with PfGluPho inh. diaphorase-coupled resazurin reduction, fluorescence, NADPH 10 uM. 820 compounds, 39% hits. inhibition, % at 20 µM;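 active means average inhibition reaching 50% or more with the compound at 20 µM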;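 further: resorufin red fluorescence formed as diaphorase reduces resazurin using NADPH; 0% = DMSO with enzyme and 100% = DMSO without enzyme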
Diaph ctr 30uM: inhibits diaphorase or oxidizes, flagging false PfG6PD hits. shares compounds with PfGluPho inh. AID 504863. inhibition, % at 20 µM. 820 compounds, 29% hits. Diaphorase/resazurin coupled assay, resorufin fluorescence, 30 uM NADPH;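 active means inhibition averaging 50% or more, tested at 20 µM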;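 further: 0% = DMSO with enzyme and 100% = DMSO wells lacking diaphorase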
Numbers without * were called inactive; i = inactive; / = no result shown.

SMILES	HKDC1 inh	B2AR ag	H9c2 protect	UCH37 inh	aDG glyco act	PfGluPho inh	PfG6PD confirm	others
O=C(COc1cccc(Cl)c1)NN=Cc1cc2ccccc2nc1Cl	/	/	/	-396.3	/	/	/
Cc1ccc(/C=C/C(=O)OCC(=O)c2ccc3c(c2)NC(=O)CO3)o1	-4.1	-1.7	-3.1	4.8	-0.1	70.6*	-9.0
Nn1cnnc1N/N=C\c1ccc(-c2ccccc2[N+](=O)[O-])o1	-2.4	8.9	-10.8	/	-0.3	80.5*	53.4*	Diaph ctr 10uM=73.6*;Diaph ctr 30uM=56.5*
CNC(=S)N/N=C/c1ccc(-c2cccc(C(=O)O)c2)o1	-5.2	-0.2	15.0	/	-0.1	4.1	/
Cc1ccc(CON=Cc2c(O)cc(C)oc2=O)cc1	/	/	/	-1.0	/	/	/
C=CCn1c(SCC(=O)Nc2ccc(OC)cc2)nnc1-c1cnccn1	-3.1	8.7	5.6	-1.1	0.1	64.0*	17.2
O=C1Nc2cc(C(=O)NCCCN3CCCC3)ccc2S/C1=C\c1ccccc1	0.6	2.9	-2.0	8.0	0.4	105.0*	98.1*	Diaph ctr 10uM=-4.8;Diaph ctr 30uM=-16.3
O=[N+]([O-])c1ccccc1/C=C\C=NN1CCN(c2ccccc2)CC1	/	/	/	3.8	/	/	/
CC(=NNC(=O)CNC(=O)COc1ccccc1)c1ccc(Cl)cc1	/	/	/	2.0	/	/	/
Cc1c(/C=C/C(=O)c2ccc(Cl)s2)cnn1C	7.8	-12.4	-6.3	-39.9	1.1	59.6*	51.6*	Diaph ctr 10uM=62.7*;Diaph ctr 30uM=38.9
Cc1onc(-c2ccccc2)c1C(=O)NN=Cc1c[nH]c2ccccc12	/	/	/	1.6	/	/	/
S=c1[nH]nc(COc2ccccc2)n1N=Cc1ccc(Cl)cc1Cl	/	/	/	9.0	/	/	/
C=C(C)COc1ccc(-c2ncnc(C(F)(F)F)c2-c2ccc(OC)cc2)c(O)c1	2.2	-0.2	-11.3	5.0	-0.3	70.5*	-3.8
CCCN1Cc2cccc(C(=O)Nc3ccc(C)cc3)c2C1=O	-3.9	-12.7	0.1	-8.7	-0.1	-0.3	/
COc1ccc(CCNC(=O)c2cc(C(=O)c3cc(Cl)ccc3O)cn(CCc3ccc(OC)cc3)c2=O)cc1	-3.6	10.4	10.5	3.0	-0.9	-4.2	/
Cc1c(C(=O)Nc2nnc(C(F)(F)F)s2)oc2ccccc12	-6.8	15.6	-14.6	-2.6	0.4	103.8*	70.5*	Diaph ctr 10uM=82.8*;Diaph ctr 30uM=67.7*
COc1cccc(Nc2nc(C(N)CCc3ccccc3)cs2)n1 (stereo not drawn)	/	/	-12.8	/	2.0	/	/
CCOC(=O)c1nc2sc(C)c(C)c2c(=O)[nH]1	-4.0	2.1	-0.1	i	0.2	21.7	/
O=C(CCC(=O)OCC(=O)c1ccc([N+](=O)[O-])cc1)Nc1ccccc1Cl	-6.9	-3.3	2.4	2.5	-0.3	68.0*	54.0*	Diaph ctr 10uM=2.4;Diaph ctr 30uM=-2.9
Cc1ccc(/C=C/C(=O)N2CCN(S(=O)(=O)c3cccs3)CC2)o1	1.0	3.8	7.0	6.1	-0.1	73.3*	38.6
COc1cccc(C(=O)Nc2nnc(C(C)C)s2)c1	0.3	-0.3	-9.6	2.2	-0.2	90.7*	55.8*	Diaph ctr 10uM=58.7*;Diaph ctr 30uM=45.0
C=CCn1c(CNc2ccc(C)cc2)nnc1SCC(=O)NN=Cc1ccc(O)cc1O	/	/	/	10.3	/	/	/
Cc1cc(=O)n2c(nc3ccccc32)[nH]1	4.8	1.0	-5.5	-105.1	0.1	1.4	/
CC1(OC(=O)C2CCCC2)C(=O)C=C2C=C(c3ccsc3)N(CCCCO)C=C2C1=O (stereo not drawn)	18.9	-6.0	3.1	7.4	0.2	65.8*	35.8
O=C(N/N=C/c1ccccc1)c1ccco1	3.5	0.1	-3.3	/	-0.1	10.0	/
SMILES	HKDC1 inh	B2AR ag	H9c2 protect	UCH37 inh	aDG glyco act	PfGluPho inh	PfG6PD confirm	others
O=c1c2c(-c3cccs3)csc2ncn1N=Cc1ccc(OC(F)F)cc1	/	/	/	-2.9	/	/	/
CC1CCN(c2ccc(C(=O)Nc3ccc4c(c3)OCO4)cc2[N+](=O)[O-])CC1	-4.3	13.5	-7.8	7.6	0.7	61.6*	-13.2
Cc1ccc(C2(C)NC(=O)N(CC(=O)Nc3nc(-c4ccccn4)cs3)C2=O)cc1 (stereo not drawn)	7.9	-1.2	36.7	-3.4	1.0	72.1*	36.0
COc1ccc(C2C(Oc3ccccc3)C(=O)N2c2ccc(C)c(C)c2)cc1OC (stereo not drawn)	-0.5	1.6	-4.0	2.8	0.0	81.3*	22.7
O=C(O)c1ccccc1NS(=O)(=O)c1cccc(-n2sc3ccccc3c2=O)c1	14.8	-3.6	64.0*	3.4	-0.2	109.5*	105.2*	Diaph ctr 10uM=-12.5;Diaph ctr 30uM=-24.1
CCCCCCCCCCCCCCCC[n+]1ccc(/C=N/O)cc1	-13.8	2.7	-19.9	/	-0.4	14.8	/
Cc1cc(C(=O)Nc2ccc(N3CCCC3)c(Cl)c2)ccc1[N+](=O)[O-]	1.1	12.7	-3.8	5.5	1.2	67.4*	2.2
c1ccc(Nc2ncnc3sccc23)cc1	-3.8	1.5	-3.7	-2.2	0.1	-0.5	/
COc1ccc(C(=O)OCC(=O)c2c(N)n(C)c(=O)n(C)c2=O)cc1OC	-0.7	-3.1	13.3	-0.2	-0.3	-1.8	/
Cc1ccc(NC(=O)c2cc(=O)c3ccccc3o2)cc1S(=O)(=O)N1CCCCC1	2.3	21.7	16.1	4.2	0.0	9.5	/
O=C(Cc1cccc2ccccc12)N/N=C/c1ccc(Sc2nc3ccccc3s2)o1	4.9	4.2	-4.9	/	3.8	74.2*	5.8
S=c1[nH]nc(-c2ccncc2)n1N=C/C=C/c1ccco1	/	/	/	15.3	/	/	/
COC(=O)COc1ccc(C(c2c(C)[nH][nH]c2=O)c2c(C)[nH][nH]c2=O)cc1	6.6	-1.8	-0.7	5.3	0.0	1.4	/
Cc1cc(C)n2nc(C(=O)NN=Cc3c4ccccc4cc4ccccc34)nc2n1	/	/	/	-19.5	/	/	/
COc1cccc(/C=C2/CCC(CN(C)C)C2=O)c1 (stereo not drawn)	17.1	26.3	-21.6	/	-0.4	70.0*	38.8
